{"source": "ChEMBL document CHEMBL2396594", "about": "“Designing allosteric regulators of thrombin. Exosite 2 features multiple subsites that can be targeted by sulfated small molecules for inducing inhibition” (J Med Chem, 2013)", "key": {"[1]": {"assay": "Inhibition of recombinant human thrombin R233A mutant expressed in BHK cells using S2238 as substrate after overnight incubation at 25 degC", "how_it_was_run": "(§1)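 BHK-expressed, HPC4 immunoaffinity-purified thrombins, activated from prothrombin form. Active-site concentration from amidolysis and antithrombin titration. Enzyme (1.5−7.5 nM final) incubated overnight at 25 °C with inhibitor in Tris pH 7.4 buffer in coated cuvettes. Residual activity from S2238 initial rate at A405, using at least 9−10 points. Logistic fit gives IC50. Ratio is mutant IC50 over wild-type IC50.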"}, "[2]": {"assay": "Inhibition of human plasma alpha-thrombin assessed as spectrozyme TH hydrolysis preincubated for 10 mins by spectrophotometric analysis", "format": "cell-free", "how_it_was_run": "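Human plasma α-thrombin (5 nM final) with inhibitor (1−900 μM final) in 20 mM Tris-HCl pH 7.4, 100 mM NaCl, 2.5 mM CaCl2, 0.1% PEG8000, PEG20000-coated cuvettes, 10 min. Spectrozyme TH then added (30 μM final). Initial rate from A405 increase. Residual activity fitted by logistic equation with floating Hill slope, Y0, YM to give IC50.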"}, "[3]": {"assay": "Inhibition of recombinant human thrombin K236A mutant expressed in BHK cells using S2238 as substrate after overnight incubation at 25 degC", "how_it_was_run": "as §1"}, "Prothrombin": {"target": "Prothrombin (Homo sapiens, UniProt P00734)", "assay": "Inhibition of wild type recombinant human thrombin expressed in BHK cells using S2238 as substrate after overnight incubation at 25 degC", "how_it_was_run": "as §1"}, "Homo sapiens [4]": {"species_on_record": "Homo sapiens", "assay": "Uncompetitive inhibition of human plasma alpha-thrombin using spectrozyme TH as substrate assessed as decrease in enzyme Vmax at 3.6 uM after overnight incubation at 25 degC by Michaelis-Menten equation analysis relative to control", "format": "cell-free", "how_it_was_run": "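5 nM plasma α-thrombin with fixed inhibitor, preincubated overnight at 25 °C or 2 h at 37 °C in 20 mM Tris-HCl pH 7.4, 100 mM NaCl, 2.5 mM CaCl2, 0.1% PEG8000. Initial Spectrozyme TH (2−80 μM) hydrolysis rate read at 405 nm with under 10% substrate consumption. Michaelis−Menten fit gives KM and VMAX; error ±1 SE.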"}, "Homo sapiens [5]": {"species_on_record": "Homo sapiens", "assay": "(§2) Binding affinity to human plasma alpha-thrombin exosite-2 using spectrozyme TH as substrate after overnight incubation at 25 degC by spectrophotometric analysis in presence of 10 uM heparin octasaccharide", "format": "cell-free"}, "[6]": {"assay": "as §2", "format": "cell-free"}, "[7]": {"assay": "Inhibition of recombinant human thrombin K169A mutant expressed in BHK cells using S2238 as substrate after overnight incubation at 25 degC", "how_it_was_run": "as §1"}, "Homo sapiens [8]": {"species_on_record": "Homo sapiens", "assay": "Selectivity ratio of IC50 for human plasma alpha-thrombin to IC50 for wild type recombinant human thrombin"}, "[9]": {"assay": "Inhibition of recombinant human thrombin R126A mutant expressed in BHK cells using S2238 as substrate after overnight incubation at 25 degC", "how_it_was_run": "as §1"}, "Homo sapiens [10]": {"species_on_record": "Homo sapiens", "assay": "(§3) Binding affinity to human plasma alpha-thrombin exosite-2 using spectrozyme TH as substrate after overnight incubation at 25 degC by spectrophotometric analysis in presence of 12.8 uM unfractionated heparin", "format": "cell-free"}, "[11]": {"assay": "as §3", "format": "cell-free"}, "Plasma": {"system": "Plasma", "assay": "Anticoagulant activity in human plasma assessed as increase in activated partial […] time at 139 uM after 4 mins by fibrometric analysis relative to control", "format": "functional", "how_it_was_run": "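Citrated human plasma, one-stage recalcification, fibrometer read-out. APTT: 90 μL plasma + 10 μL inhibitor or vehicle + prewarmed 0.2% ellagic acid, 4 min, then 25 mM CaCl2 (37 °C). PT: inhibitor + plasma 30 s at 37 °C, then prewarmed thromboplastin. Duplicates. Quadratic trend line fit gives concentration doubling clotting time versus vehicle blank.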"}, "Homo sapiens [12]": {"species_on_record": "Homo sapiens", "assay": "(§4) Binding affinity to human plasma alpha-thrombin exosite-2 using spectrozyme TH as substrate after overnight incubation at 25 degC by spectrophotometric analysis in presence of 0.65 uM gamma'-fibrinogen peptide", "format": "cell-free"}, "[13]": {"assay": "as §4", "format": "cell-free"}, "Homo sapiens [14]": {"species_on_record": "Homo sapiens", "assay": "(§5) Binding affinity to human plasma alpha-thrombin exosite-2 using spectrozyme TH as substrate after overnight incubation at 25 degC by spectrophotometric analysis in presence of 2 uM gamma'-fibrinogen peptide", "format": "cell-free"}, "[15]": {"assay": "as §5", "format": "cell-free"}}, "data": [{"smiles": "CCOC(=O)c1c(C)oc2cc(OC)c(OCc3oc4cc(OC)c(OCc5oc6cc(OC)c(OS(=O)(=O)[O-])cc6c5C(=O)OCC)cc4c3C(=O)OCC)cc12.[Na+]", "values": [{"measurement": "IC50", "setting": "[1]", "value": 980, "unit": "nM"}, {"measurement": "pIC50", "setting": "[1]", "value": 6.01}, {"measurement": "IC50", "setting": "[2]; read-out: IC50", "value": 670, "unit": "nM"}, {"measurement": "IC50", "setting": "[2]; read-out: pIC50 (converted)", "value": 676, "unit": "nM"}, {"measurement": "IC50", "setting": "[3]", "value": 400, "unit": "nM"}, {"measurement": "pIC50", "setting": "[3]", "value": 6.4}, {"measurement": "IC50", "setting": "Prothrombin; read-out: IC50", "value": 260, "unit": "nM"}, {"measurement": "IC50", "setting": "Prothrombin; read-out: pIC50 (converted)", "value": 263, "unit": "nM"}, {"measurement": "fold change (FC)", "setting": "Homo sapiens [4]", "value": 4.3}, {"measurement": "pIC50(app)", "setting": "Homo sapiens [5]", "value": 5.78}, {"measurement": "IC50", "setting": "[6]", "value": 1600, "unit": "nM"}, {"measurement": "IC50", "setting": "[7]", "value": 330, "unit": "nM"}, {"measurement": "pIC50", "setting": "[7]", "value": 6.48}, {"measurement": "Ratio IC50", "setting": "Homo sapiens [8]", "value": 2.5}, {"measurement": "IC50", "setting": "[9]", "value": 290, "unit": "nM"}, {"measurement": "pIC50", "setting": "[9]", "value": 6.55}, {"measurement": "pIC50(app)", "setting": "Homo sapiens [10]", "value": 5.68}, {"measurement": "IC50", "setting": "[11]", "value": 2100, "unit": "nM"}, {"measurement": "fold change (FC)", "setting": "Plasma", "value": 2}, {"measurement": "pIC50(app)", "setting": "Homo sapiens [12]", "value": 5.95}, {"measurement": "IC50", "setting": "[13]", "value": 1100, "unit": "nM"}, {"measurement": "pIC50(app)", "setting": "Homo sapiens [14]", "value": 5.92}, {"measurement": "IC50", "setting": "[15]", "value": 1200, "unit": "nM"}]}]}
